Test results from ChEMBL document CHEMBL2434944, “Novel acetamidothiazole derivatives: synthesis and in vitro anticancer evaluation” (Eur J Med Chem, 2013).

Tests used:
SK-OV-3 = test: Growth inhibition of human SKOV3 cells assessed as cell growth at 10^-5 M after 48 hrs by sulforhodamine B assay relative to control; format: functional; settings: SK-OV-3, 48 h, read-out: Activity
Summary of the method: (§1)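 NCI-60 single-dose screen at 10^-5 M. Cells grown in RPMI 1640 with 5% FBS and 2 mM L-glutamine, plated at 5,000–40,000 cells/well according to doubling time, and preincubated 24 h at 37°C, 5% CO2. Compound dissolved in DMSO and added. Exposure 48 h. Adherent cells fixed with cold TCA (10% final), suspension cells with 16% final TCA. Read-out is 0.4% SRB staining, dye solubilised in 10 mM Tris, absorbance at 515 nm. Percent growth is calculated against the time-zero plate and untreated control.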

[1] = Growth inhibition of human NCI-ADR-RES cells assessed as cell growth at 10^-5 M after 48 hrs by sulforhodamine B assay relative to control; format: functional; settings: read-out: Activity; summary of the method: as §1
OVCAR-8 = test: Growth inhibition of human OVCAR8 cells assessed as cell growth at 10^-5 M after 48 hrs by sulforhodamine B assay relative to control; format: functional; settings: OVCAR-8, 48 h, read-out: Activity; summary of the method: as §1
OVCAR-3 = test: Growth inhibition of human OVCAR3 cells assessed as cell growth at 10^-5 M after 48 hrs by sulforhodamine B assay relative to control; format: functional; settings: OVCAR-3, 48 h, read-out: Activity; summary of the method: as §1
M14 = test: Growth inhibition of human M14 cells assessed as cell growth at 10^-5 M after 48 hrs by sulforhodamine B assay relative to control; format: functional; settings: M14, 48 h, read-out: Activity; summary of the method: as §1
SF-295 = test: Growth inhibition of human SF295 cells assessed as cell growth at 10^-5 M after 48 hrs by sulforhodamine B assay relative to control; format: functional; settings: SF-295, 48 h, read-out: Activity; summary of the method: as §1
KM12 = test: Growth inhibition of human KM12 cells assessed as cell growth at 10^-5 M after 48 hrs by sulforhodamine B assay relative to control; format: functional; settings: KM12, 48 h, read-out: Activity; summary of the method: as §1
NCI-H226 = test: Growth inhibition of human NCI-H226 cells assessed as cell growth at 10^-5 M after 48 hrs by sulforhodamine B assay relative to control; format: functional; settings: NCI-H226, 48 h, read-out: Activity; summary of the method: as §1
HOP-92 = test: Growth inhibition of human HOP92 cells assessed as cell growth at 10^-5 M after 48 hrs by sulforhodamine B assay relative to control; format: functional; settings: HOP-92, 48 h, read-out: Activity; summary of the method: as §1
[2] = biological target: T1, Leukotriene A-4 hydrolase (Homo sapiens, UniProt P09960); test: Inhibition of human leukotriene A-4 hydrolase
T1 sequence (P09960 whole entry): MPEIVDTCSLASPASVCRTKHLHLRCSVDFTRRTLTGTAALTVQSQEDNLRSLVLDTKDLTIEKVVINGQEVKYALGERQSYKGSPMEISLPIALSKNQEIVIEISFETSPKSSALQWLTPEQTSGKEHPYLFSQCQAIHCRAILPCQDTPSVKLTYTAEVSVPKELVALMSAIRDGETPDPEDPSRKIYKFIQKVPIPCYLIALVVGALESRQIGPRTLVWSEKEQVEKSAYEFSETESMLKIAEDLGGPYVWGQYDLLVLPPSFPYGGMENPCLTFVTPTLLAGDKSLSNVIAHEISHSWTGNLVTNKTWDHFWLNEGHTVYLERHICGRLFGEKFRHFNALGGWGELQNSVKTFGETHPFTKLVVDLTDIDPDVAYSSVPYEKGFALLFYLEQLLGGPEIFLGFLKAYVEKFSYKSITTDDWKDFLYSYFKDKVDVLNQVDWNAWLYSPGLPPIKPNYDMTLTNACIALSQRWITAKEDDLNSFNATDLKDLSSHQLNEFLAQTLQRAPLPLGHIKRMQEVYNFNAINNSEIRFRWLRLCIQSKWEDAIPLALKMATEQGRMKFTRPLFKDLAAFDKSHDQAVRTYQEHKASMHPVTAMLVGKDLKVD

Cathepsin K = biological target: T2, Cathepsin K (Homo sapiens, UniProt P43235); test: Inhibition of human cathepsin K
T2 sequence (P43235 whole entry): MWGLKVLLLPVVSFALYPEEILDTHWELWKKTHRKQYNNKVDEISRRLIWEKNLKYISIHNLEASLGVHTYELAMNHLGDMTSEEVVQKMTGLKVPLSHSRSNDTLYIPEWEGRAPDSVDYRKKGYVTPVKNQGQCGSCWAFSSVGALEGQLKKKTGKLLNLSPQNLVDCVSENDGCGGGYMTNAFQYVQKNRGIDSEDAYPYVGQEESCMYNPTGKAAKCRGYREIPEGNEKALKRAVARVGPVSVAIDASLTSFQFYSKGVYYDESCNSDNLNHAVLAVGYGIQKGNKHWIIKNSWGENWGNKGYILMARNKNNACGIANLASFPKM

T47D = test: Growth inhibition of human T47D cells assessed as cell growth at 10^-5 M after 48 hrs by sulforhodamine B assay relative to control; format: functional; settings: read-out: Activity
Summary of the method: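 NCI-60 single-dose screen, 10^-5 M final. Cells grown in RPMI 1640 with 5% FBS and 2 mM L-glutamine, seeded at 5,000–40,000 cells/well by doubling time. Preincubated 24 h at 37°C, 5% CO2. Compound in DMSO, diluted in medium with gentamicin, then 48 h exposure. Fixed with cold TCA, SRB stained, A515 read. Percent growth vs untreated control, time-zero plate corrected.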

DU-145 = test: Growth inhibition of human DU145 cells assessed as cell growth at 10^-5 M after 48 hrs by sulforhodamine B assay relative to control; format: functional; settings: DU-145, 48 h, read-out: Activity; summary of the method: as §1
PC-3 = test: Growth inhibition of human PC3 cells assessed as cell growth at 10^-5 M after 48 hrs by sulforhodamine B assay relative to control; format: functional; settings: PC-3, 48 h, read-out: Activity; summary of the method: as §1

SMILES	growth at 10 µM (SK-OV-3) [%]	growth at 10 µM [1] [%]	growth at 10 µM (OVCAR-8) [%]	growth at 10 µM (OVCAR-3) [%]	growth at 10 µM (M14) [%]	growth at 10 µM (SF-295) [%]	growth at 10 µM (KM12) [%]	growth at 10 µM (NCI-H226) [%]	growth at 10 µM (HOP-92) [%]	Ki [2] [µM]	Ki (Cathepsin K) [µM]	growth at 10 µM (T47D) [%]	growth at 10 µM (DU-145) [%]	growth at 10 µM (PC-3) [%]
Cc1ccc(-c2csc(=N)n2CC(=O)N2CCN(C)CC2)cc1	111	93.1	99.5	108	105	83.4	104	93.1	62.8	0.369	8.71	81.6	109	68.4
CN1CCN(C(=O)Cn2c(-c3ccccc3)csc2=N)CC1	89.2	92.6	92.9	95.4	94.2	65.9	102	85.2	73.8	0.629	6.22	78	104	82.1
CN1CCN(C(=O)Cn2c(-c3ccc(Cl)cc3)csc2=N)CC1	92.5	98	96.8	101	98.9	–	98.7	95.9	77.6	0.172	4.58	78.4	99	83.3
N=c1scc(-c2ccc(Cl)cc2)n1CC(=O)N1CCOCC1	90	98.3	101	108	92.2	–	106	94.4	81.8	1.06	44.9	69.7	104	79.2
CC(=O)N1CCN(C(=O)Cn2c(-c3ccc(C)cc3)csc2=N)CC1	103	93	98.4	108	97.9	–	99.4	96	60.9	1.64	24	73.4	110	65.2
N=c1scc(-c2ccc(Cl)cc2)n1CC(=O)N1CCN(c2ccccc2)CC1	109	98	97.8	113	99.7	89.7	108	92.2	76.1	0.093	11.1	88.9	114	81.8
